In ChEMBL document CHEMBL1133118 (J Med Chem, 2000):

Assays:
Adenosine receptor A2a [1] = target: T1, Adenosine receptor A2a (Homo sapiens, UniProt P29274); experiment: Displacement of [3H]-SCH- 58261 from human adenosine A2A receptor expressed in CHO cells; range 47-78; assay type: cell-based
Summary of the method: (§1)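 Membranes from CHO cells stably expressing human A2A receptor, grown in DMEM/F12 without nucleosides, resuspended in 50 mM Tris HCl, 10 mM MgCl2, pH 7.4; 50 μg protein/assay. Competition with [3H]SCH 58261 at 6–8 or more compound concentrations, 60 min at 25 °C; nonspecific binding with 50 μM NECA. Filtration on GF/B filters, scintillation counting; n=3-6.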

Adenosine receptor A2b [2] = target: T2, Adenosine receptor A2b (Homo sapiens, UniProt P29275); experiment: Displacement of [3H]DPCPX from Adenosine A2b receptor expressed in CHO cells; range 45-64; assay type: cell-based; details: in the assay text read “HEK-293 cells” for “CHO cells”
T2 sequence (P29275 whole entry): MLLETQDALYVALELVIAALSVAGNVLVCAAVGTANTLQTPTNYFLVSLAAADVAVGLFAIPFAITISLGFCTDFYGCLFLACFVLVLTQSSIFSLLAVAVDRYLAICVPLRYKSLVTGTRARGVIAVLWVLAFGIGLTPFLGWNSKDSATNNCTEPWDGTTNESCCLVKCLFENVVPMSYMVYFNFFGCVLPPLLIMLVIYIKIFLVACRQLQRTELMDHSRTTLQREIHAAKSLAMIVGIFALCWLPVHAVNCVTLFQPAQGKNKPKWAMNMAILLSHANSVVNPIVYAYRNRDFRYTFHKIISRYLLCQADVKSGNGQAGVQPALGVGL
Summary of the method: (§2)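 Human recombinant A2B receptor was expressed in HEK-293 cell membranes (20 μg protein). Incubated with 40 nM [3H]DPCPX in 50 mM Tris HCl, 10 mM MgCl2, 1 mM EDTA, 0.1 mM benzamidine, pH 7.4, with 2 IU/mL adenosine deaminase, at least 6–8 test concentrations, 60 min, 25 °C. Nonspecific binding was taken with 100 μM NECA; n=3-6.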

Adenosine receptor A1 = target: T3, Adenosine receptor A1 (Homo sapiens, UniProt P30542); experiment: Displacement of [3H]DPCPX from human adenosine A1 receptor expressed in CHO cells; range 149-204; assay type: cell-based
T3 sequence (P30542 whole entry): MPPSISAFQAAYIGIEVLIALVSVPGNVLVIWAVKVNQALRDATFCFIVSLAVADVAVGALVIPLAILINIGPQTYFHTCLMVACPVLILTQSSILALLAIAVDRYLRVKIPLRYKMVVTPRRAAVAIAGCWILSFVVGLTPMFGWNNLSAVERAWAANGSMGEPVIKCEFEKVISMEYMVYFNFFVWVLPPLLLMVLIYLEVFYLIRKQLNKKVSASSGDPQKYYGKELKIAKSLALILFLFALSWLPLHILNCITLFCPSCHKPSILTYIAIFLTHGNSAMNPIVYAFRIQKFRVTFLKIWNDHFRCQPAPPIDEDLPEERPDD

Adenosine receptor A3 [3] = target: T4, Adenosine receptor A3 (Homo sapiens, UniProt P0DMS8); experiment: Displacement of [3H]MRE3008-F20 from human adenosine A3 receptor expressed in CHO cells; range 23-40; assay type: cell-based
T4 sequence (P0DMS8 whole entry): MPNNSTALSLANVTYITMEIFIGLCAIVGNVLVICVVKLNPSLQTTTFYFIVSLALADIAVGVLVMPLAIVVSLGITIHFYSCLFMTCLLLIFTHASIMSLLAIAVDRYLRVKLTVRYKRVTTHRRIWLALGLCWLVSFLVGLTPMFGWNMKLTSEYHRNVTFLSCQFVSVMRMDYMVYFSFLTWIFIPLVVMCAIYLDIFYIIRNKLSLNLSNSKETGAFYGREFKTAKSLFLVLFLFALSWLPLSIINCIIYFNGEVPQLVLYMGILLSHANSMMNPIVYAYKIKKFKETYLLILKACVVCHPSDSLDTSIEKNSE

[4] = target: Adenosine receptors; A1 & A3 (Homo sapiens) (UniProt P30542+P0DMS8); experiment: Ratio of binding affinity of human A1 receptor to that of human A3 receptor; assay type: protein assay
Summary of the method: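 Ki ratio from displacement in CHO membranes, 6–8 concentrations, n=3-6, filtration counting. A1: 1 nM [3H]DPCPX, 50 μg protein, 120 min at 25 °C, nonspecific with 10 μM CHA. A3: 1 nM [3H]MRE3008-F20, 50 μg protein, Tris/10 mM MgCl2 pH 7.4, 120 min at 4 °C, nonspecific with 1 μM MRE3008-F20.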

[5] = target: Adenosine receptors; A2b & A3 (Homo sapiens) (UniProt P29275+P0DMS8); experiment: Ratio of binding affinity of human A2B receptor to that of human A3 receptor; assay type: protein assay
Summary of the method: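 Ki ratio, n=3-6, 6–8 concentrations. A2B in HEK-293 membranes (20 μg): 40 nM [3H]DPCPX, 50 mM Tris HCl, 10 mM MgCl2, 1 mM EDTA, 0.1 mM benzamidine pH 7.4, 2 IU/mL adenosine deaminase, 60 min at 25 °C, nonspecific with 100 μM NECA. A3 in CHO membranes (50 μg): 1 nM [3H]MRE3008-F20, 120 min at 4 °C.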

[6] = target: T5, Adenosine receptor A3 (Homo sapiens) (UniProt P0DMS8); details: CHO, 1 uM
T5 sequence (whole entry): T4 sequence (P0DMS8 whole entry)

Adenosine receptor A3 [7] = target: T4, Adenosine receptor A3; experiment: Inhibition of cAMP accumulation in CHO cells expressing human adenosine A3 receptor; assay type: functional, cell-based
[8] = target: T5, Adenosine receptor A3 (Homo sapiens); experiment: Percentage of blockade by 1 uM of the inhibition by 100 nM IB-MECA-inhibited cAMP accumulation in CHO cells expressing human adenosine A3 receptor.; assay type: functional, cell-based
Summary of the method: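 CHO cells stably expressing human A3 receptor; membranes in 50 mM Tris HCl, 10 mM MgCl2, 1 mM EDTA pH 7.4 with 5 μM GTP, 0.5 mM […] and 2.0 IU/mL adenosine deaminase. Preincubated 10 min at 37 °C, then IB-MECA (100 nM) and/or antagonist with 1 mM ATP and 10 μM forskolin for 10 min. Boiled 2 min. cAMP read by [3H]cAMP competition with adrenal binding protein.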

Adenosine receptor A3 [9] = target: T4, Adenosine receptor A3; experiment: biochemical
Adenosine receptor A3 [10] = target: T4, Adenosine receptor A3; experiment: Displacement of [3H]MRE3008-F20 from human adenosine A3 receptor expressed in CHO cells; range 378-488; assay type: cell-based
Adenosine receptor A2a [11] = target: T1, Adenosine receptor A2a; experiment: biochemical
Adenosine receptor A2b [12] = target: T2, Adenosine receptor A2b; experiment: Displacement of [3H]DPCPX from Adenosine A2b receptor expressed in HEK-293 cells; range 38-63
Adenosine receptor A2a [13] = target: T1, Adenosine receptor A2a; experiment: Displacement of [3H]-SCH- 58261 from human adenosine A2A receptor expressed in CHO cells; range 880-1160; assay type: cell-based; summary of the method: as §1
Adenosine receptor A2b [14] = target: T2, Adenosine receptor A2b; experiment: Displacement of [3H]-DPCPX from Adenosine A2b receptor expressed in […]; range 719-895; assay type: cell-based
Adenosine receptor A3 [15] = target: T4, Adenosine receptor A3; experiment: Displacement of [3H]MRE3008-F20 from human adenosine A3 receptor expressed in CHO cells; range 33-48; assay type: cell-based
Adenosine receptor A3 [16] = target: T4, Adenosine receptor A3; experiment: Displacement of [3H]MRE3008-F20 from human adenosine A3 receptor expressed in CHO cells; range 7.2-8.9; assay type: cell-based
Adenosine receptor A2b [17] = target: T2, Adenosine receptor A2b; experiment: Displacement of [3H]DPCPX from Adenosine A2b receptor expressed in HEK-293 cells; range 81-101
Adenosine receptor A3 [18] = target: T4, Adenosine receptor A3; experiment: Displacement of [3H]MRE3008-F20 from human adenosine A3 receptor expressed in CHO cells; range 0.85-0.98; assay type: cell-based
Adenosine receptor A2b [19] = target: T2, Adenosine receptor A2b; experiment: Displacement of [3H]-DPCPX from Adenosine A2b receptor expressed in CHO cells; range 50-63; assay type: cell-based; details: in the assay text read “HEK-293 cells” for “CHO cells”; summary of the method: as §2
Adenosine receptor A3 [20] = target: T4, Adenosine receptor A3; experiment: Inhibition of cAMP accumulation in CHO cells expressing human adenosine A3 receptor; range 4.0-7.5; assay type: functional, cell-based
[21] = target: T5, Adenosine receptor A3 (Homo sapiens); details: CHO, 1 uM; remark: listed apart in the source

T1 sequence (P29274 whole entry): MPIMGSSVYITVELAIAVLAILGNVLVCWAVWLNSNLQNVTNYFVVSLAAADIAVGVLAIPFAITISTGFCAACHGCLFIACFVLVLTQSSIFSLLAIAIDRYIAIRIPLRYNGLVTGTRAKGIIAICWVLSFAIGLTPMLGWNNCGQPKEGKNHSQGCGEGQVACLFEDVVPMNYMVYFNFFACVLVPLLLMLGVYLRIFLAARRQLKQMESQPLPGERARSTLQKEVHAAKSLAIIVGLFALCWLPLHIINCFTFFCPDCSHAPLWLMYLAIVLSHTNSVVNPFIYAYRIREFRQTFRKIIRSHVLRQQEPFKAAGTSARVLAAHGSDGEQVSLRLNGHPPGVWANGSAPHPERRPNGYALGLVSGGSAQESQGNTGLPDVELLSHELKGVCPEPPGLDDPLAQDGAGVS

COc1ccc(NC(=O)Nc2nc3nn(CCC(C)C)cc3c3nc(-c4ccco4)nn23)cc1
Ki (Adenosine receptor A2a [1]): 65 nM | Ki (Adenosine receptor A2b [2]): 54 nM | Ki (Adenosine receptor A1): 175 nM | Ki (Adenosine receptor A3 [3]): 30 nM | Ratio [4]: 5.8 | Ratio [5]: 1.8 | inhibition [6]: 48%

Nc1nc2ccc(Cl)cc2c2nc(-c3ccco3)nn12 [CGS-15943]
IC50 (Adenosine receptor A3 [7]): 406 nM | inhibition [8]: 30% | Ki (Adenosine receptor A3 [9]): 85 nM

Nc1nc2nn(CCCc3ccccc3)cc2c2nc(-c3ccco3)nn12
Ki (Adenosine receptor A3 [10]): 430 nM | Ratio [4]: 0.007 | Ratio [5]: 0.011 | inhibition [8]: 18% | Ki (Adenosine receptor A2a [11]): 0.16 nM | Ki (Adenosine receptor A2b [12]): 49 nM

COc1ccc(NC(=O)Nc2nc3nn(CCCc4ccccc4)cc3c3nc(-c4ccco4)nn23)cc1
Ki (Adenosine receptor A2a [13]): 1010 nM | Ki (Adenosine receptor A2b [14]): 802 nM | Ki (Adenosine receptor A3 [15]): 40 nM | Ratio [4]: 6.27 | Ratio [5]: 20 | inhibition [8]: 49%

O=C(Nc1cccc(Cl)c1)Nc1nc2nn(CCc3ccccc3)cc2c2nc(-c3ccco3)nn12
Ki (Adenosine receptor A3 [16]): 8 nM | Ratio [4]: 6.3 | Ratio [5]: 11.2 | inhibition [8]: 58% | Ki (Adenosine receptor A2b [17]): 90 nM

CCCn1cc2c(nc(NC(=O)Nc3cccc(Cl)c3)n3nc(-c4ccco4)nc23)n1
Ki (Adenosine receptor A3 [18]): 0.9 nM | Ki (Adenosine receptor A2b [19]): 57 nM | IC50 (Adenosine receptor A3 [20]): 5.5 nM | Ratio [4]: 33 | Ratio [5]: 62.6 | inhibition [21]: 80%
